In ChEMBL document CHEMBL4028811, “Discovery of 2-substituted 1H-benzo[d]immidazole-4-carboxamide derivatives as novel poly(ADP-ribose)polymerase-1 inhibitors with in vivo anti-tumor activity” (Eur J Med Chem, 2017):
One block for each compound: values may come before it.

Legend:
[1] = target: T1, Poly [ADP-ribose] polymerase 1 (Homo sapiens, UniProt P09874); assay: Inhibition of recombinant human PARP1 expressed in Escherichia coli BL21(DE3) using sheared DNA as substrate measured after 1 hr in presence of NAD+
T1 sequence (P09874 whole entry): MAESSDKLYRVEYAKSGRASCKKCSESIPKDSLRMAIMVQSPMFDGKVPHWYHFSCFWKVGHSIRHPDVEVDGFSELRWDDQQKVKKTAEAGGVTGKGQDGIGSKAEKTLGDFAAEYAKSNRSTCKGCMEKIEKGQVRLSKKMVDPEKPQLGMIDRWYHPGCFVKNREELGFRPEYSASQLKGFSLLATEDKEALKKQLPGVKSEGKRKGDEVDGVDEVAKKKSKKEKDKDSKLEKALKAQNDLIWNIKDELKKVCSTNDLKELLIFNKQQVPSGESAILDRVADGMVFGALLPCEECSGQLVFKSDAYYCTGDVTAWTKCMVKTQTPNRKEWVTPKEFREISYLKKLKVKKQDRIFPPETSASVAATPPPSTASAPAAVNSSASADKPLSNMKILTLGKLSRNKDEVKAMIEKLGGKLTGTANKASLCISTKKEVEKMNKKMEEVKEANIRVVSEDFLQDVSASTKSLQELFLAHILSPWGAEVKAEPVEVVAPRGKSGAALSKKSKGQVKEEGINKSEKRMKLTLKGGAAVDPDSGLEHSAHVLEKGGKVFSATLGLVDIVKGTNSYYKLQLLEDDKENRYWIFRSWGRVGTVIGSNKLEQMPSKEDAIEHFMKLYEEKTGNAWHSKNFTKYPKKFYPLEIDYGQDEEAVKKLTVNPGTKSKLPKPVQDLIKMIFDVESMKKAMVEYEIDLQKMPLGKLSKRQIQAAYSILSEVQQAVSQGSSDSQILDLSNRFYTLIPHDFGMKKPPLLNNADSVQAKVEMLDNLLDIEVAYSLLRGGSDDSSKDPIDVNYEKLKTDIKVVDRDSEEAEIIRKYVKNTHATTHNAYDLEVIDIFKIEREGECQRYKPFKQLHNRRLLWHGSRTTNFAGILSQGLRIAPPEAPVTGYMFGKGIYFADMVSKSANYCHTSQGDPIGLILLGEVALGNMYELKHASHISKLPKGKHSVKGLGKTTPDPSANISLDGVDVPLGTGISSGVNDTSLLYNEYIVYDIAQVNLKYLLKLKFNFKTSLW

[2] = target: T1, Poly [ADP-ribose] polymerase 1; assay: Inhibition of recombinant human PARP1 expressed in Escherichia coli BL21(DE3) using histone as substrate measured after 1 hr in presence of biotinylated NAD+ by ELISA
Homo sapiens = species on record: Homo sapiens; assay: Selectivity ratio of IC50 for recombinant human PARP2 to IC50 for recombinant human PARP1
Procedure, shortened: (§1)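 Human recombinant PARP2 (and PARP1) expressed and purified, inhibition measured by ELISA, with AZD2281 as positive control. IC50 from concentration–response fitting.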

[3] = target: T1, Poly [ADP-ribose] polymerase 1; assay: Inhibition of PARP1 in human MX1 cells assessed as potentiation of temozolomide-induced cytotoxicity at 10 uM after 72 hrs by MTT assay relative to temozolomide alone; type: cell-based
Procedure, shortened: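 MX-1 cells seeded at 2000/well and exposed for 72 h to TMZ (0–0.5 mmol/L) with or without PARP inhibitor fixed at 10 μmol/L. Survival read by MTT. PF50 = IC50 of TMZ alone / IC50 of TMZ + inhibitor.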

[4] = target: Poly [ADP-ribose] polymerase 2 (Homo sapiens, UniProt Q9UGN5); assay: Inhibition of recombinant human PARP2 expressed in Escherichia coli BL21(DE3) using histone as substrate measured after 1 hr in presence of biotinylated NAD+ by ELISA; procedure, shortened: as §1
Sequence of Poly [ADP-ribose] polymerase 2 (Q9UGN5 whole entry): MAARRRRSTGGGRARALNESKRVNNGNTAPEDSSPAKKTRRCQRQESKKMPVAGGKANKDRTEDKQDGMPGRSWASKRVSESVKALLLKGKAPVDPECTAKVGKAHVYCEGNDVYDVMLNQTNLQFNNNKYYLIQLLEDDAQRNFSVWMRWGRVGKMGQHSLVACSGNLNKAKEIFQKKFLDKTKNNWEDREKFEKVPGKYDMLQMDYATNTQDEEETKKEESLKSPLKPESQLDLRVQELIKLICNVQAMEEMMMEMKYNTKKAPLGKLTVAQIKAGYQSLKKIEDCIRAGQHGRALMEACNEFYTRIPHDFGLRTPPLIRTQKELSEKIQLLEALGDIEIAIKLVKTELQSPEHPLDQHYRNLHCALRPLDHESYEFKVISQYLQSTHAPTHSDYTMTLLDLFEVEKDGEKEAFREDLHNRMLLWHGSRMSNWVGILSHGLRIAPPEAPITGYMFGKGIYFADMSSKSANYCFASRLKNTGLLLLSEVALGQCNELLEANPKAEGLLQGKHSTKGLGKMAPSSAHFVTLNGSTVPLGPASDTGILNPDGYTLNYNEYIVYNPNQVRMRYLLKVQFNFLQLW

MX1 [5] = assay: Anti-tumor activity against human MX1 cells xenografted in BALB/c mouse assessed as tumor growth inhibition at 50 mg/kg, po administered once daily via gavage for 5 days measured after 11 days relative to control; type: functional
Procedure, shortened: (§2)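 Female athymic BALB/c nude mice, 8–10 weeks old, implanted s.c. with 1×10^6 MX-1 cells in 0.1 mL PBS. Day 6: grouped at 6/group, tumors 100–300 mm³. Oral gavage once daily. TMZ 50 mg/kg/day for 5 days; single-agent test compound 50 mg/kg/day for 10 days; combinations both orally for 5 days. Body weight and tumor volume measured twice weekly; euthanized day 11.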

MX1 [6] = assay: Anti-tumor activity against human MX1 cells xenografted in BALB/c mouse assessed as tumor weight at 50 mg/kg, po administered once daily via gavage for 5 days measured after 11 days (reference value: 4.09 +/- 0.64 g); type: functional; procedure, shortened: as §2
Mus musculus = assay: Toxicity in BALB/c mouse assessed as change in body weight at 50 mg/kg, po administered once daily via gavage for 5 days measured twice every week up to 11 days (reference value: 5.32 g); type: organism-based; conditions: in vivo; procedure, shortened: as §2

SMILES: NC(=O)c1cccc2[nH]c(C(=O)NC3CCCN(C4CCNCC4)C3)nc12 (centres undefined)
IC50 [1]: 793 nM

SMILES: NC(=O)c1cccc2[nH]c(C(=O)NC3CCNCC3)nc12
IC50 [2]: 101 nM | Ratio IC50 (Homo sapiens): < 10 | PF50 [3]: 1.75

SMILES: NC(=O)c1cccc2[nH]c(C(=O)NC3CCN(C4CCNCC4)CC3)nc12
IC50 [2]: 316 nM

SMILES: CC(C)(C)OC(=O)N1CCC(NC2CCN(C(=O)c3nc4c(C(N)=O)cccc4[nH]3)C2)CC1 (centres undefined)
IC50 [2]: 1190 nM

SMILES: CCCNC1CCN(C(=O)c2nc3c(C(N)=O)cccc3[nH]2)C1 (centres undefined)
IC50 [2]: 79 nM | Ratio IC50 (Homo sapiens): < 10 | IC50 [4]: 75 nM | PF50 [3]: 1.54

SMILES: CC(C)(C)OC(=O)NC1CCN(C(=O)c2nc3c(C(N)=O)cccc3[nH]2)CC1
IC50 [2]: 968 nM

SMILES: CC(C)CCN1CCCC(NC(=O)c2nc3c(C(N)=O)cccc3[nH]2)C1 (centres undefined)
IC50 [1]: 708 nM

SMILES: NC(=O)c1cccc2[nH]c(C(=O)NC3CCN(CC4CC4)CC3)nc12
IC50 [2]: 108 nM | Ratio IC50 (Homo sapiens): < 10 | IC50 [4]: 130 nM | PF50 [3]: 3.53

SMILES: NC(=O)c1cccc2[nH]c(C(=O)NC3CCNC3)nc12 (centres undefined)
IC50 [1]: 343 nM

SMILES: Cn1nnc2c(C(N)=O)ncn2c1=O [TEMOZOLOMIDE]
T/C (MX1 [5]): 38% | inhibition in vivo at 50 mg/kg (MX1 [5]; Mus musculus, MX1, po, read-out: TGI): 62% | Activity (MX1 [6]): 1.57 g | Activity (Mus musculus): 0.02 g

SMILES: CCC(CC)N1CCC(NC(=O)c2nc3c(C(N)=O)cccc3[nH]2)CC1
IC50 [2]: 302 nM

SMILES: CC[C@@H]1CN(C(=O)c2nc3c(C(N)=O)cccc3[nH]2)CCN1
IC50 [2]: > 100 nM

SMILES: CC(C)(C)OC(=O)NC1CCN(C(=O)c2nc3c(C(N)=O)cc(F)cc3[nH]2)CC1
IC50 [2]: 80 nM

SMILES: NC(=O)c1cccc2[nH]c(C(=O)N3CCC(NC4CCNCC4)CC3)nc12
IC50 [2]: 316 nM

SMILES: NC(=O)c1cccc2[nH]c(C(=O)N3C[C@H]4CCCN[C@H]4C3)nc12
IC50 [2]: 116 nM

SMILES: CC(C)(C)OC(=O)N1CCN(C(=O)c2nc3c(C(N)=O)cccc3[nH]2)CC1
IC50 [2]: 152 nM

SMILES: NC(=O)c1cccc2[nH]c(C(=O)NC3CCCNC3)nc12 (centres undefined)
IC50 [1]: 199 nM

SMILES: CC(C)(C)OC(=O)N1CCC(NC(=O)c2nc3c(C(N)=O)cccc3[nH]2)C1 (centres undefined)
IC50 [1]: 1810 nM

SMILES: NC(=O)c1cccc2[nH]c(C(=O)NC3CCN(C4CCCCC4)C3)nc12 (centres undefined)
IC50 [1]: > 1000 nM

SMILES: CC(C)CN1CCN(C(=O)c2nc3c(C(N)=O)cccc3[nH]2)CC1
IC50 [2]: 81 nM

Continued, in another order:

IC50 [2]: 19 nM
SMILES: CC[C@H]1CN(C(=O)c2nc3c(C(N)=O)cccc3[nH]2)CCN1

IC50 [2]: 37 nM | Ratio IC50 (Homo sapiens): < 10 | IC50 [4]: 38 nM
SMILES: NC(=O)c1cc(F)cc2[nH]c(C(=O)N3CCC(NC4CCCCC4)C3)nc12 (centres undefined)
PF50 [3]: 1.71

IC50 [2]: 49 nM
SMILES: CCCN1CCC(NC(=O)c2nc3c(C(N)=O)cccc3[nH]2)CC1

IC50 [2]: 70 nM
SMILES: NC(=O)c1cccc2[nH]c(C(=O)N3CCC(NC4CCCCC4)CC3)nc12

IC50 [2]: 40 nM
SMILES: CCN1CCC(NC(=O)c2nc3c(C(N)=O)cccc3[nH]2)CC1

IC50 [2]: 42 nM
SMILES: NC(=O)c1cccc2[nH]c(C(=O)N3CCNCC3)nc12

IC50 [2]: 34 nM | Ratio IC50 (Homo sapiens): < 10 | IC50 [4]: 100 nM
SMILES: NC(=O)c1cccc2[nH]c(C(=O)NC3CCN(CC(F)(F)F)CC3)nc12
PF50 [3]: 0.93

IC50 [2]: 29 nM | Ratio IC50 (Homo sapiens): < 10 | IC50 [4]: 73 nM
SMILES: NC(=O)c1cccc2[nH]c(C(=O)N3CCC(N)CC3)nc12
PF50 [3]: 1.99

IC50 [2]: 41 nM
SMILES: CC(C)(C)CN1CCC(NC(=O)c2nc3c(C(N)=O)cccc3[nH]2)CC1
